Screening results: PubChem BioAssay, several laboratories
This is a sample that favours compounds with a hit; in the whole collection about 2.5% have one here.
TbHK1 inh: Trypanosoma brucei hexokinase 1 inhibitors, primary screen, biochemical, G6PDH-coupled NADH absorbance, MLSCN library; hexokinase 1 [Trypanosoma brucei]; recombinant TbHK1, G6PDH-coupled NADH A340; inhibition, % at 10 µM; 220,000 compounds, 0.11% hits; AID 1430, 2008;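 active = inhibition of 50% or more in the single-dose primary screen; inactive = inhibition below 50%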
PHOSPHO1 block: PubChem AID 1565 | inhibition, % at 13.3 µM | Phosphoethanolamine/phosphocholine phosphatase (Homo sapiens), Q8TCT1 | recombinant PHOSPHO1, absorbance phosphatase assay | 290,000 compounds, 1.1% hits; in the data active = inhibition above about 60%
PGE2 EP2 inh: human EP2 receptor antagonists, primary screen, TR-FRET cAMP, C6 glioma cells; inhibition, % at 25 µM; Prostaglandin E2 receptor EP2 subtype (Homo sapiens), P43116; AID 1422, 2008; 260,000 compounds, 0.52% hits; C6 glioma cells expressing human EP2; cells stimulated with saturating PGE2;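 active = percent inhibition above 40 after rounding to a whole number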;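 also: rat C6 glioma host cells with rolipram phosphodiesterase inhibitor present; the protocol text gives 20 µM as final concentration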
Target sequence (P43116 whole entry, looked up): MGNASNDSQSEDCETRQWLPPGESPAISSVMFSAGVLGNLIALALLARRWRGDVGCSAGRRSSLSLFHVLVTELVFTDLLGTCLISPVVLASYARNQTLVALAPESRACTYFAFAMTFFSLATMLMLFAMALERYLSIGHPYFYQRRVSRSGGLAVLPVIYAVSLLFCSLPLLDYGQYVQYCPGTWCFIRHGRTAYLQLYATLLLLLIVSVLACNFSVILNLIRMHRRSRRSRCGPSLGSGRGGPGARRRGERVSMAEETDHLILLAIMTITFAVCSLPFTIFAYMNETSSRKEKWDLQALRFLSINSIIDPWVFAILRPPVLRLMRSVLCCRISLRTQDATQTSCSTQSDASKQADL
EP2 modulator: EP2 receptor modulators, cAMP readout, primary screen, cell-based, HTRF cAMP, PGE2 stimulation. EP2-expressing cells, cAMP HTRF FRET, PGE2 co-stimulation. induction, % at 25 µM. 260,000 compounds, 0.83% hits. AID 940, 2007;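 active = compounds whose cAMP rise, as percent of the full-agonist control response, exceeds 60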;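 also: rat C6 glioma line stably carrying human EP2 under a CMV promoter; the protocol text gives 20 µM as final concentration; 100% = response of wells given 1 µM PGE2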
PfGluPho inh: PfG6PD enzyme inhibitors, primary screen, biochemical, fluorescence intensity, uHTS; AID 504690, 2011; inhibition, % at 20 µM; PfGluPho enzyme, NADPH resazurin-diaphorase fluorescence; glucose-6-phosphate dehydrogenase-6-phosphogluconolactonase (Plasmodium falciparum 3D7); 350,000 compounds, 0.78% hits;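 active = inhibition reaching at least a set limit at 20 µM in the primary screen, cut at about 59% in these data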;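 also: 0% = DMSO wells with substrate and 100% = DMSO wells lacking glucose-6-phosphate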
HKDC1 inhibitor: HKDC1 hexokinase inhibitors, primary screen, biochemical, fluorescence, uHTS; Q2TB90; recombinant HKDC1, G6PDH/diaphorase resazurin coupled fluorescence; inhibition, % at 20 µM; 340,000 compounds, 0.16% hits;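 active = inhibition above about 35% when tested at 20 µM, limit read from the data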;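 also: plate controls were DMSO wells with enzyme for no effect and DMSO wells lacking enzyme for full effect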
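Material – in-house recombinant HK5 (HKDC1) enzyme · Quantity – HKDC1 at 5 µg/mL · Buffer or medium – pH 8.0 Tris buffer with 10 mM MgCl2 · Reagent – glucose with 1 mM ATP · Dosing – single 20 µM dose · Times – reaction time 90 min, room temperature, protected from light · Technique – resorufin fluorescence at 613 nm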
PfGluPho conf: PfG6PD inhibitors, hit retest, confirmation, biochemical, fluorescence intensity, single concentration; shares compounds with PfGluPho inh; recombinant PfGluPho, NADPH-diaphorase-resazurin fluorescence; inhibition, % at 20 µM; 2,400 compounds, 34% hits; AID 504753, 2011;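 active = inhibition of at least 50% at 20 µM in any single replicate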;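 also: 0% = DMSO with substrate and 100% = DMSO lacking glucose-6-phosphate substrate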
Diaphorase 10uM: diaphorase inhibitors and chemical oxidizers, confirmation, counter-screen for P. falciparum G6PD inhibitor project, biochemical, fluorescence intensity, 10 µM NADPH; shares compounds with PfGluPho inh; diaphorase-coupled resazurin reduction, NADPH 10 uM; inhibition, % at 20 µM; 820 compounds, 39% hits;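 active = average inhibition reaching 50% or more with the compound at 20 µM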;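 also: resorufin red fluorescence formed as diaphorase reduces resazurin using NADPH; 0% = DMSO with enzyme and 100% = DMSO without enzyme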
Diaph ctr 30uM: diaphorase inhibitors and chemical oxidizers, confirmation, counter-screen for P. falciparum G6PD inhibitor project, biochemical, fluorescence intensity, 30 µM NADPH | shares compounds with PfGluPho inh | 820 compounds, 29% hits | inhibition, % at 20 µM | Diaphorase/resazurin coupled assay, resorufin fluorescence;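 active = inhibition averaging 50% or more, tested at 20 µM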;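 also: 0% = DMSO with enzyme and 100% = DMSO wells lacking diaphorase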
* marks the source's active call; other numbers are inactive results; x = no result given.

SMILES | TbHK1 inh | PHOSPHO1 block | PGE2 EP2 inh | EP2 modulator | PfGluPho inh | HKDC1 inhibitor | PfGluPho conf | Diaphorase 10uM | Diaph ctr 30uM
O=S(=O)(NCc1ccncc1)c1ccc(-n2cnnn2)cc1 | x | x | 5 | -33 | x | x | x | x | x
O=S(=O)(c1ccc(=S)[nH]c1)N1CCCC1 | x | x | x | x | 60* | 9 | 41 | x | x
CCc1c(C)sc2ncn(C3CCN(C(=O)c4ccco4)CC3)c(=O)c12 | x | x | x | -20 | x | x | x | x | x
O=C(Nc1ccc([N+](=O)[O-])cc1Cl)c1cc(Cl)ccc1O | x | x | 13 | -12 | 94* | 5 | 51* | 41 | 31
Oc1c(Cl)cc(Cl)c2c1NCCC2 | 14 | 18 | x | -14 | 78* | 10 | 37 | x | x
Cc1cc2c(cc3c(=O)n(CC(=O)NCCCc4ccccc4)nc(C)n32)s1 | x | x | x | 19 | x | x | x | x | x
CC[C@@]1(O)C(=O)OCc2c1cc1n(c2=O)Cc2cc3c(N)cccc3nc2-1 | -36 | 4 | 11 | -26 | 30 | 24 | x | x | x
CO/N=C/c1ccc(Sc2ccccc2N)c([N+](=O)[O-])c1 | 0 | -4 | 19 | 0 | -7 | 6 | x | x | x
CCc1cccc2c(CN3CCc4c(nc(N5CCOCC5)[nH]c4=O)C3)c[nH]c12 | x | x | x | -14 | x | x | x | x | x
CC1=CC(C)(C)N2C(=O)C(=Nc3ccc(O)cc3)c3cccc1c32 | -5 | 12 | 12 | 51 | 94* | 20 | 23 | x | x
O=[N+]([O-])c1ccc2c(c1)Cc1cc(F)ccc1-2 | x | x | x | x | -2 | -7 | x | x | x
COc1ccc(C(=O)Nc2nnc(S(=O)(=O)N(C)Cc3ccccc3)s2)cc1 | x | 29 | x | x | 71* | 3 | 33 | x | x
COc1ccc2c(c1)C1(C)CC(C)(C)N2C(=O)N1c1ccccc1 (stereo not given) | -1 | 8 | 14 | 33 | 73* | 4 | 47 | x | x
O=C(/C=C/c1cccs1)N1CCN(c2ccc(O)cc2)CC1 | -14 | 0 | 5 | -4 | 64* | -2 | 36 | x | x
Cc1sc(NC(=O)c2ccccc2)c(C(=O)c2ccccc2)c1C | 1 | 3 | 11 | 65* | 63* | -18 | 37 | x | x
O=C(Cn1c(=O)n(Cc2ccccc2)c(=O)c2ccccc21)NCc1ccco1 | 4 | 8 | 10 | 7 | -2 | -2 | x | x | x
CCn1c(SCC(=O)Nc2ccc(Cl)cc2)nnc1-c1ccncc1 | x | x | 12 | -47 | x | x | x | x | x
O=C(CN1CCN(c2ccc(O)cc2)CC1)Nc1ccccc1C(=O)NCCc1ccccc1 | x | x | x | x | 70* | 5 | 34 | x | x
COc1ccc(NC(=O)C2Cc3ccccc3CN2C(=O)c2ccccc2)cn1 (stereo not given) | 0 | -4 | 8 | -5 | 61* | 1 | 48 | x | x
COc1ccccc1NC(=O)Nc1nn(C)c2cccc(N(C)C)c12 | -10 | 37 | 7 | 0 | 64* | 12 | 21 | x | x
CCCOc1ccc(Cn2c(=O)oc3ccc(C)cc32)cc1OC | 3 | -7 | 7 | -63 | -6 | -1 | x | x | x
CC(C)C(=O)N1CCN(c2ccc(NC(=O)c3ccc4c(c3)OCCO4)cc2Cl)CC1 | -5 | 16 | 11 | -7 | 68* | -5 | 29 | x | x
